According to ChEMBL document CHEMBL1139282, “6-Bicycloaryl substituted (S)- and (R)-5,6-dihydro-2H-pyran-2-ones: asymmetric synthesis, and anti-proliferative properties” (Bioorg Med Chem, 2009):

Assays:
Assay type in all cases: functional, cell-based
[1] = tested on: PC-3; experiment: Cytotoxicity against human PC3 cells after 48 hrs by MTT assay; conditions: PC-3, 48 h
In short: (§1)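 PC-3 kept in DMEM with 5% FBS, MCF-7 in RPMI-1640 with 15% FBS, both used at passages 10-20. Seeded at 1×10^4 cells/well, attached 24 h, then treated 48 h at 0.01-50 µM with final 1% DMSO, in triplicate. Wells PBS-washed, diluted MTT stock (1:10) added for 3.5 h, plates centrifuged before formazan read-out.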

[2] = tested on: MCF7; experiment: Cytotoxicity against human MCF7 cells after 48 hrs by MTT assay; conditions: MCF7, 48 h; in short: as §1
[3] = tested on: MCF7; experiment: Cytotoxicity against human MCF7 cells after 72 hrs by MTT assay; conditions: MCF7, 72 h
In short: (§2)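 ATCC-sourced lines grown at 37 °C, 5% CO2 in RPMI-1640 or DMEM with 5-10% FBS plus penicillin/streptomycin. Cells exposed to a range of doses for 72 h at 37 °C. MTT added, medium removed 4 h later, formazan dissolved in DMSO and read at 570-690 nm. IC50 from three independent assays, two wells each, via % viability.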

[4] = tested on: DU-145; experiment: Cytotoxicity against human DU145 cells after 72 hrs by MTT assay; conditions: DU-145, 72 h; in short: as §2
[5] = tested on: LNCaP; experiment: Cytotoxicity against human LNCAP cells after 72 hrs by MTT assay; in short: as §2
[6] = tested on: PC-3; experiment: Cytotoxicity against human PC3 cells after 72 hrs by MTT assay; conditions: PC-3, 72 h; in short: as §2

Row | SMILES | IC50 [1] | IC50 [2] | IC50 [3] | IC50 [4] | IC50 [5] | IC50 [6]
1 | C=CC[C@@H](OC(=O)C=C)c1c(C)ccc2ccccc12 | 8.8 µM | 10.4 µM | – | – | – | –
2 | O=C1C=CC[C@H](c2cccc3ccccc23)O1 | 0.8 µM | 2.6 µM | – | – | – | –
3 | C=CC[C@@H](OC(=O)C=C)c1cccc2ccccc12 | 22.9 µM | > 50 µM | – | – | – | –
4 | O=C1C=CC[C@H](c2ccnc3ccccc23)O1 | 9.8 µM | 32.5 µM | – | – | – | –
5 | O=C1C=CC[C@H](/C=C/c2ccccc2)O1 [GONIOTHALAMIN] | – | – | 28 µM | 19 µM | 12 µM | 4 µM
6 | Cc1ccc([C@H]2CC=CC(=O)O2)c2ccccc12 | 0.05 µM | 0.44 µM | – | – | – | –
7 | C=CC[C@@H](OC(=O)C=C)c1cnc2ccccc2c1 | 16.3 µM | 28.8 µM | – | – | – | –
8 | O=C1C=CC[C@H](c2cccc(Oc3ccccc3)c2)O1 | 11 µM | > 50 µM | – | – | – | –
9 | C=CC[C@@H](OC(=O)C=C)c1cccc(Oc2ccccc2)c1 | > 50 µM | > 50 µM | – | – | – | –
10 | O=C1C=CC[C@H](c2cnc3ccccc3c2)O1 | 2.5 µM | 3.2 µM | – | – | – | –
11 | O=C1C=CC[C@@H](c2ccc3ccccc3c2)O1 | – | – | 37 µM | 28 µM | 15 µM | 12 µM
12 | Cc1ccc2ccccc2c1[C@H]1CC=CC(=O)O1 | 0.13 µM | 2.6 µM | – | – | – | –
13 | C=CC[C@@H](OC(=O)C=C)c1ccc(C)c2ccccc12 | 45 µM | 33.1 µM | – | – | – | –
14 | O=C1C=CC[C@H](c2ccc3ccccc3c2)O1 | – | – | 19 µM | 12 µM | 11 µM | 3 µM
15 | C=CC[C@@H](OC(=O)C=C)c1ccnc2ccccc12 | 15 µM | 13.2 µM | – | – | – | –
